Reference: ChEMBL document CHEMBL3286116, “Synthesis, biological evaluation and structure-activity correlation study of a series of imidazol-based compounds as Candida albicans inhibitors” (Eur J Med Chem, 2014)

What was measured:
Format in all cases: functional
Candida albicans [1] = test: Antifungal activity against Candida albicans ATCC 3153 after 48 hrs by CLSI broth microdilution method; conditions: ATCC 3153, 48 h
How it was run: (§1)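 Yeast CLSI broth microdilution (M27-A3). Compounds dissolved in DMSO at 100× the top test concentration, then diluted as serial two-fold dilutions in RPMI 1640 to final 0.125–64. Inoculum was 1.0–1.5 × 10^3 cells mL−1, incubated at 35 °C and read for growth at 48 h. MIC is the lowest concentration giving ≥50% growth inhibition versus growth control. Reported as the median of five replicates and as the geometric mean.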

Candida albicans [2] = test: Antifungal activity against Candida albicans ATCC 10261 after 48 hrs by CLSI broth microdilution method; conditions: ATCC 10261, 48 h; how it was run: as §1
Candida tropicalis [3] = test: Antifungal activity against Candida tropicalis PMC 0910 after 48 hrs by CLSI broth microdilution method; conditions: PMC 0910, 48 h; how it was run: as §1
Cryptococcus neoformans [4] = test: Antifungal activity against Cryptococcus neoformans PMC 2123 after 72 hrs by CLSI broth microdilution method; conditions: PMC 2123, 72 h
How it was run: (§2)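 Cryptococcus neoformans tested by CLSI broth microdilution in RPMI 1640, with serial two-fold dilutions from DMSO stocks at 100× the top concentration, final 0.125–64. Inoculum was 1.0–1.5 × 10^3 cells mL−1 at 35 °C, with growth read at 72 h. MIC is the lowest concentration with ≥50% growth inhibition versus control. Median of five replicates, plus geometric mean.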

Nakaseomyces glabratus [5] = test: Antifungal activity against Candida glabrata PMC 0807 after 48 hrs by CLSI broth microdilution method; conditions: PMC 0807, 48 h; how it was run: as §1
Candida tropicalis [6] = test: Antifungal activity against Candida tropicalis DSM 11953 after 48 hrs by CLSI broth microdilution method; conditions: DSM 11953, 48 h; how it was run: as §1
Nakaseomyces glabratus [7] = test: Antifungal activity against Candida glabrata PMC 0805 after 48 hrs by CLSI broth microdilution method; conditions: PMC 0805, 48 h; how it was run: as §1
Cryptococcus neoformans [8] = test: Antifungal activity against Cryptococcus neoformans DSM 11959 after 72 hrs by CLSI broth microdilution method; conditions: DSM 11959, 72 h; how it was run: as §2
Cryptococcus neoformans [9] = test: Antifungal activity against Cryptococcus neoformans PMC 2111 after 72 hrs by CLSI broth microdilution method; conditions: PMC 2111, 72 h; how it was run: as §2
Cryptococcus neoformans [10] = test: Antifungal activity against Cryptococcus neoformans PMC 2136 after 72 hrs by CLSI broth microdilution method; conditions: PMC 2136, 72 h; how it was run: as §2
Cryptococcus neoformans [11] = test: Antifungal activity against Cryptococcus neoformans PMC 2107 after 72 hrs by CLSI broth microdilution method; conditions: PMC 2107, 72 h; how it was run: as §2
Candida albicans [12] = test: Antifungal activity against Candida albicans ATCC 20891 after 48 hrs by CLSI broth microdilution method; conditions: ATCC 20891, 48 h; how it was run: as §1
Candida albicans [13] = test: Antifungal activity against Candida albicans ATCC 76615 after 48 hrs by CLSI broth microdilution method; conditions: ATCC 76615, 48 h; how it was run: as §1
[14] = test system: Trichophyton mentagrophytes; test: Antifungal activity against Trichophyton mentagrophytes PMC 6552 after 72 hrs by CLSI broth microdilution method; conditions: PMC 6552, 72 h
How it was run: (§3)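 Dermatophytes tested by CLSI broth microdilution for filamentous fungi (M38-A2). Serial two-fold dilutions of DMSO-dissolved compound in RPMI 1640, final 0.125–64. Inoculum was 0.4–5 × 10^4 CFU mL−1, incubated at 35 °C and read at 72 h. MIC80 is the lowest concentration giving ≥80% growth inhibition versus growth control. Median of five replicates, plus geometric mean.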

Candida albicans [15] = test: Antifungal activity against Candida albicans PMC 1011 after 48 hrs by CLSI broth microdilution method; conditions: PMC 1011, 48 h; how it was run: as §1
Pichia kudriavzevii [16] = test: Antifungal activity against Candida krusei PMC 0613 after 48 hrs by CLSI broth microdilution method; conditions: PMC 0613, 48 h; how it was run: as §1
Cryptococcus neoformans [17] = test: Antifungal activity against Cryptococcus neoformans PMC 2103 after 72 hrs by CLSI broth microdilution method; conditions: PMC 2103, 72 h; how it was run: as §2
Candida parapsilosis [18] = test: Antifungal activity against Candida parapsilosis ATCC 22019 after 48 hrs by CLSI broth microdilution method; conditions: Lodderomyces parapsilosis, ATCC 22019, 48 h; how it was run: as §1
Cryptococcus neoformans [19] = test: Antifungal activity against Cryptococcus neoformans PMC 2102 after 72 hrs by CLSI broth microdilution method; conditions: PMC 2102, 72 h; how it was run: as §2
Candida albicans [20] = test: Antifungal activity against Candida albicans ATCC 24433 after 48 hrs by CLSI broth microdilution method; conditions: ATCC 24433, 48 h; how it was run: as §1
Pichia kudriavzevii [21] = test: Antifungal activity against Candida krusei DSM 6128 after 48 hrs by CLSI broth microdilution method; conditions: DSM 6128, 48 h; how it was run: as §1
[22] = test system: Trichophyton mentagrophytes; test: Antifungal activity against Trichophyton mentagrophytes PMC 6503 after 72 hrs by CLSI broth microdilution method; conditions: PMC 6503, 72 h; how it was run: as §3
Candida albicans [23] = test: Antifungal activity against Candida albicans ATCC 10231 after 48 hrs by CLSI broth microdilution method; conditions: ATCC 10231, 48 h; how it was run: as §1
Candida parapsilosis [24] = test: Antifungal activity against Candida parapsilosis DSM 11224 after 48 hrs by CLSI broth microdilution method; conditions: Lodderomyces parapsilosis, DSM 11224, 48 h; how it was run: as §1
[25] = test system: Trichophyton mentagrophytes; test: Antifungal activity against Trichophyton mentagrophytes PMC 6531 after 72 hrs by CLSI broth microdilution method; conditions: PMC 6531, 72 h; how it was run: as §3
[26] = test system: Trichophyton mentagrophytes; test: Antifungal activity against Trichophyton mentagrophytes PMC 6515 after 72 hrs by CLSI broth microdilution method; conditions: PMC 6515, 72 h; how it was run: as §3
Nannizzia gypsea [27] = test: Antifungal activity against Microsporum gypseum DSM 3824 after 72 hrs by CLSI broth microdilution method; conditions: DSM 3824, 72 h; how it was run: as §3
Candida albicans [28] = test: Antifungal activity against Candida albicans ATCC 90028 after 48 hrs by CLSI broth microdilution method; conditions: ATCC 90028, 48 h; how it was run: as §1
Cryptococcus neoformans [29] = test: Antifungal activity against Cryptococcus neoformans PMC 2115 after 72 hrs by CLSI broth microdilution method; conditions: PMC 2115, 72 h; how it was run: as §2
[30] = test system: Trichophyton mentagrophytes; test: Antifungal activity against Trichophyton mentagrophytes PMC 6509 after 72 hrs by CLSI broth microdilution method; conditions: PMC 6509, 72 h; how it was run: as §3
[31] = test system: Trichophyton mentagrophytes; test: Antifungal activity against Trichophyton mentagrophytes DSM 4870 after 72 hrs by CLSI broth microdilution method; conditions: DSM 4870, 72 h; how it was run: as §3
Nannizzia gypsea [32] = test: Antifungal activity against Microsporum gypseum PMC 7331 after 72 hrs by CLSI broth microdilution method; conditions: PMC 7331, 72 h; how it was run: as §3
Nannizzia gypsea [33] = test: Antifungal activity against Microsporum gypseum PMC 7303 after 72 hrs by CLSI broth microdilution method; conditions: PMC 7303, 72 h; how it was run: as §3

CCS(=O)(=O)N1CCN(c2ccc(NC(=O)OC(Cn3ccnc3)c3ccc(F)cc3)cc2)CC1 (stereo unspecified)
128 µg/mL: MIC50 (Candida albicans [1]) | MIC50 (Candida albicans [2]) | MIC50 (Candida tropicalis [3]) | MIC50 (Nakaseomyces glabratus [5]) | MIC50 (Candida tropicalis [6]) | MIC50 (Nakaseomyces glabratus [7]) | MIC50 (Candida albicans [12]) | MIC50 (Candida albicans [13]) | MIC80 [14] | MIC50 (Candida albicans [15]) | MIC50 (Pichia kudriavzevii [16]) | MIC50 (Candida parapsilosis [18]) | MIC50 (Candida albicans [20]) | MIC50 (Pichia kudriavzevii [21]) | MIC80 [22] | MIC50 (Candida albicans [23]) | MIC50 (Candida parapsilosis [24]) | MIC80 [25] | MIC80 [26] | MIC80 (Nannizzia gypsea [27]) | MIC50 (Candida albicans [28]) | MIC80 [30] | MIC80 [31] | MIC80 (Nannizzia gypsea [32]) | MIC80 (Nannizzia gypsea [33])
16 µg/mL: MIC50 (Cryptococcus neoformans [8]) | MIC50 (Cryptococcus neoformans [9]) | MIC50 (Cryptococcus neoformans [10]) | MIC50 (Cryptococcus neoformans [17]) | MIC50 (Cryptococcus neoformans [19])
32 µg/mL: MIC50 (Cryptococcus neoformans [4]) | MIC50 (Cryptococcus neoformans [29])
8 µg/mL: MIC50 (Cryptococcus neoformans [11])

O=C(Nc1ccc(N2CCN(C(=O)c3ccco3)CC2)cc1)OC(Cn1ccnc1)c1ccc(F)cc1 (stereo unspecified)
64 µg/mL: MIC50 (Cryptococcus neoformans [4]) | MIC50 (Cryptococcus neoformans [29]) | MIC80 (Nannizzia gypsea [33])
128 µg/mL: MIC50 (Candida albicans [1]) | MIC50 (Candida tropicalis [3]) | MIC50 (Nakaseomyces glabratus [5]) | MIC50 (Candida tropicalis [6]) | MIC50 (Nakaseomyces glabratus [7]) | MIC50 (Candida albicans [12]) | MIC50 (Candida albicans [13]) | MIC80 [14] | MIC50 (Candida albicans [15]) | MIC50 (Pichia kudriavzevii [16]) | MIC50 (Candida parapsilosis [18]) | MIC50 (Candida albicans [20]) | MIC50 (Pichia kudriavzevii [21]) | MIC80 [22] | MIC50 (Candida albicans [23]) | MIC50 (Candida parapsilosis [24]) | MIC80 [25] | MIC80 [26] | MIC80 (Nannizzia gypsea [27]) | MIC50 (Candida albicans [28]) | MIC80 [30] | MIC80 [31] | MIC80 (Nannizzia gypsea [32])
1 µg/mL: MIC50 (Cryptococcus neoformans [17])
32 µg/mL: MIC50 (Candida albicans [2]) | MIC50 (Cryptococcus neoformans [19])
16 µg/mL: MIC50 (Cryptococcus neoformans [8]) | MIC50 (Cryptococcus neoformans [9]) | MIC50 (Cryptococcus neoformans [10]) | MIC50 (Cryptococcus neoformans [11])
